In ChEMBL document CHEMBL3585281, “Antibacterial Labdane Diterpenoids from Vitex vestita” (2015):

Legend:
Format in all cases: functional
[1] = tested on: Corynebacterium striatum; test: Antibacterial activity against Corynebacterium striatum N840 after 18 hrs by agar dilution method; settings: N840, 18 h
Procedure, shortened: (§1)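 Agar-dilution MIC against Gram-positive strains. Compounds in DMSO, geometric dilutions giving final 100−0.75 mg/L in Mueller Hinton agar. Strains grown 18 h at 37 °C in trypticase soy broth, diluted in sterile water, spotted by Steers inoculator (about 1000 UFC/spot). Plates incubated 18 h at 37 °C; DMSO blank; ofloxacin positive control. MIC = lowest concentration with no visible growth.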

[2] = tested on: Enterococcus gallinarum; test: Antibacterial activity against Enterococcus gallinarum N489 after 18 hrs by agar dilution method; settings: N489, 18 h; procedure, shortened: as §1
[3] = tested on: Enterococcus hirae; test: Antibacterial activity against Enterococcus hirae CIP 5855 after 18 hrs by agar dilution method; settings: CIP 5855, 18 h; procedure, shortened: as §1
[4] = tested on: Staphylococcus aureus; test: Antibacterial activity against Staphylococcus aureus ATCC 9144 oxford after 18 hrs by agar dilution method; procedure, shortened: as §1
[5] = tested on: Enterococcus faecium; test: Antibacterial activity against Enterococcus faecium N823 after 18 hrs by agar dilution method; settings: N823, 18 h; procedure, shortened: as §1
[6] = tested on: Enterococcus durans; test: Antibacterial activity against Enterococcus durans CIP 104999 after 18 hrs by agar dilution method; settings: CIP 104999, 18 h; procedure, shortened: as §1
[7] = tested on: Enterococcus gallinarum; test: Antibacterial activity against Enterococcus gallinarum N492 after 18 hrs by agar dilution method; settings: N492, 18 h; procedure, shortened: as §1
[8] = tested on: Enterococcus faecalis; test: Antibacterial activity against Enterococcus faecalis N520 after 18 hrs by agar dilution method; settings: N520, 18 h; procedure, shortened: as §1
[9] = tested on: Bacillus cereus; test: Antibacterial activity against Bacillus cereus N190 after 18 hrs by agar dilution method; settings: N190, 18 h; procedure, shortened: as §1
[10] = tested on: Staphylococcus aureus; test: Antibacterial activity against Staphylococcus aureus CIP 53154 after 18 hrs by agar dilution method; settings: CIP 53154, 18 h; procedure, shortened: as §1
[11] = tested on: Staphylococcus epidermidis; test: Antibacterial activity against Staphylococcus epidermidis CIP 53124 after 18 hrs by agar dilution method; settings: CIP 53124, 18 h; procedure, shortened: as §1
[12] = tested on: Enterococcus faecium; test: Antibacterial activity against Enterococcus faecium CIP 107387 after 18 hrs by agar dilution method; settings: CIP 107387, 18 h; procedure, shortened: as §1
[13] = tested on: Listeria monocytogenes; test: Antibacterial activity against Listeria monocytogenes N851 after 18 hrs by agar dilution method; settings: N851, 18 h; procedure, shortened: as §1
[14] = tested on: Staphylococcus haemolyticus; test: Antibacterial activity against Staphylococcus haemolyticus CIP 8156 after 18 hrs by agar dilution method; settings: CIP 8156, 18 h; procedure, shortened: as §1
[15] = tested on: Enterococcus faecium; test: Antibacterial activity against Enterococcus faecium N733 after 18 hrs by agar dilution method; settings: N733, 18 h; procedure, shortened: as §1
[16] = tested on: Listeria monocytogenes; test: Antibacterial activity against Listeria monocytogenes CIP 103575 after 18 hrs by agar dilution method; settings: CIP 103575, 18 h; procedure, shortened: as §1
[17] = tested on: Enterococcus casseliflavus; test: Antibacterial activity against Enterococcus casseliflavus N487 after 18 hrs by agar dilution method; settings: N487, 18 h; procedure, shortened: as §1
[18] = tested on: Listeria monocytogenes; test: Antibacterial activity against Listeria monocytogenes N783 after 18 hrs by agar dilution method; settings: N783, 18 h; procedure, shortened: as §1
[19] = tested on: Bacillus cereus; test: Antibacterial activity against Bacillus cereus N349 after 18 hrs by agar dilution method; settings: N349, 18 h; procedure, shortened: as §1
[20] = tested on: Enterococcus faecium; test: Antibacterial activity against Enterococcus faecium CIP 103014 after 18 hrs by agar dilution method; settings: CIP 103014, 18 h; procedure, shortened: as §1
[21] = tested on: Enterococcus faecalis; test: Antibacterial activity against Enterococcus faecalis CIP 103214 after 18 hrs by agar dilution method; settings: CIP 103214, 18 h; procedure, shortened: as §1
[22] = tested on: Listeria innocua; test: Antibacterial activity against Listeria innocua E044 after 18 hrs by agar dilution method; settings: E044, 18 h; procedure, shortened: as §1
[23] = tested on: Mammaliicoccus sciuri; test: Antibacterial activity against Staphylococcus sciuri N993 after 18 hrs by agar dilution method; settings: N993, 18 h; procedure, shortened: as §1
[24] = tested on: Staphylococcus aureus; test: Antibacterial activity against Staphylococcus aureus ATCC 25923 after 18 hrs by agar dilution method; settings: ATCC 25923, 18 h; procedure, shortened: as §1
[25] = tested on: Bacillus cereus; test: Antibacterial activity against Bacillus cereus CIP 6624 after 18 hrs by agar dilution method; settings: CIP 6624, 18 h; procedure, shortened: as §1
[26] = tested on: Staphylococcus saprophyticus; test: Antibacterial activity against Staphylococcus saprophyticus CIP 76125 after 18 hrs by agar dilution method; settings: CIP 76125, 18 h; procedure, shortened: as §1
[27] = tested on: Enterococcus faecium; test: Antibacterial activity against Enterococcus faecium N490 after 18 hrs by agar dilution method; settings: N490, 18 h; procedure, shortened: as §1
[28] = tested on: Enterococcus faecium; test: Antibacterial activity against Enterococcus faecium N507 after 18 hrs by agar dilution method; settings: N507, 18 h; procedure, shortened: as §1
[29] = tested on: Enterococcus gallinarum; test: Antibacterial activity against Enterococcus gallinarum CIP 105985 after 18 hrs by agar dilution method; settings: CIP 105985, 18 h; procedure, shortened: as §1
[30] = tested on: Staphylococcus aureus; test: Antibacterial activity against Staphylococcus aureus CRBIP 2121 after 18 hrs by agar dilution method; settings: CRBIP 2121, 18 h; procedure, shortened: as §1
[31] = tested on: Streptococcus agalactiae; test: Antibacterial activity against Streptococcus agalactiae CIP 103227 after 18 hrs by agar dilution method; settings: ATCC 13813, 18 h; procedure, shortened: as §1
[32] = tested on: Bacillus cereus; test: Antibacterial activity against Bacillus cereus N258 after 18 hrs by agar dilution method; settings: N258, 18 h; procedure, shortened: as §1
[33] = tested on: Bacillus spizizenii; test: Antibacterial activity against Bacillus subtilis ATCC 6633 after 18 hrs by agar dilution method; settings: ATCC 6633, 18 h; procedure, shortened: as §1
[34] = tested on: Listeria monocytogenes; test: Antibacterial activity against Listeria monocytogenes N836 after 18 hrs by agar dilution method; settings: N836, 18 h; procedure, shortened: as §1
[35] = tested on: Staphylococcus aureus; test: Antibacterial activity against Staphylococcus aureus CIP 7625 after 18 hrs by agar dilution method; settings: CIP 7625, 18 h; procedure, shortened: as §1
[36] = tested on: Enterococcus faecalis; test: Antibacterial activity against Enterococcus faecalis CIP 104676 after 18 hrs by agar dilution method; settings: CIP 104676, 18 h; procedure, shortened: as §1
[37] = tested on: Staphylococcus aureus; test: Antibacterial activity against Staphylococcus aureus CIP 483 after 18 hrs by agar dilution method; settings: CIP 483, 18 h; procedure, shortened: as §1
[38] = tested on: Staphylococcus lugdunensis; test: Antibacterial activity against Staphylococcus lugdunensis ATCC 43809 after 18 hrs by agar dilution method; settings: ATCC 43809, 18 h; procedure, shortened: as §1
[39] = tested on: Enterococcus avium; test: Antibacterial activity against Enterococcus avium CIP 104053 after 18 hrs by agar dilution method; settings: CIP 104053, 18 h; procedure, shortened: as §1
[40] = tested on: Staphylococcus intermedius; test: Antibacterial activity against Staphylococcus intermedius N987 after 18 hrs by agar dilution method; settings: N987, 18 h; procedure, shortened: as §1
[41] = tested on: Enterococcus faecalis; test: Antibacterial activity against Enterococcus faecalis N491 after 18 hrs by agar dilution method; settings: N491, 18 h; procedure, shortened: as §1
[42] = tested on: Enterococcus casseliflavus; test: Antibacterial activity against Enterococcus casseliflavus CIP 103018 after 18 hrs by agar dilution method; settings: CIP 103018, 18 h; procedure, shortened: as §1
[43] = tested on: Enterococcus faecalis; test: Antibacterial activity against Enterococcus faecalis N518 after 18 hrs by agar dilution method; settings: N518, 18 h; procedure, shortened: as §1
[44] = tested on: Staphylococcus aureus; test: Antibacterial activity against Staphylococcus aureus CIP 5710 after 18 hrs by agar dilution method; settings: CIP 5710, 18 h; procedure, shortened: as §1
[45] = tested on: Staphylococcus saprophyticus; test: Antibacterial activity against Staphylococcus saprophyticus E260 after 18 hrs by agar dilution method; settings: E260, 18 h; procedure, shortened: as §1
[46] = tested on: Staphylococcus aureus; test: Antibacterial activity against Staphylococcus aureus CIP 53156 after 18 hrs by agar dilution method; settings: CIP 53156, 18 h; procedure, shortened: as §1

Measured: MIC

CN[C@H](CC(C)C)C(=O)N[C@H]1C(=O)N[C@@H](CC(N)=O)C(=O)N[C@H]2C(=O)N[C@H]3C(=O)N[C@H](C(=O)N[C@H](C(=O)O)c4cc(O)cc(O)c4-c4cc3ccc4O)[C@H](O)c3ccc(c(Cl)c3)Oc3cc2cc(c3O[C@@H]2O[C@H](CO)[C@@H](O)[C@H](O)[C@H]2O[C@H]2C[C@](C)(N)[C@H](O)[C@H](C)O2)Oc2ccc(cc2Cl)[C@H]1O [VANCOMYCIN]
0.2 µM: [4]
1.3 µM: [21]
2.7 µM: [17] | [30] | [35] | [42]
> 86 µM: [5] | [12] | [15] | [41]
22 µM: [27]
0.6 µM: [8] | [10] | [11] | [14] | [19] | [23] | [24] | [26] | [28] | [37] | [38] | [40] | [43] | [44] | [45]
5 µM: [2] | [7] | [29] | [36]
0.1 µM: [33]
0.3 µM: all other assays above
